The source made the active and inactive calls. The rule behind the calls is not given here.

The species entered for one assay is Bos taurus. The assay can be described thus: Inhibition of bovine lung sGC using GTP as substrate assessed as inhibition of NO-stimulated cGMP formation at 100 uM preincubated with protein followed by NO addition measured after 2 mins by radioimmunoassay relative to control. An outline of the steps: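 Purified bovine lung sGC (5 ng/ml) in 50 mM Tris, 0.3 mM MgCl, 100 μM EGTA, 0.045% BSA, 1000 units/mL SOD, pH 7.4, with 1 mM MgGTP at 37 °C. Compound (100 μM) added before DEA/NO (30 nM). Reaction ran 2 min, then aliquots were boiled in 50 mM Tris/4 mM EDTA. cGMP was quantified by [3H] radioimmunoassay.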

For another assay, the species on record is Rattus norvegicus. The assay can be described thus: Inhibition of sGC in rat cerebellar slices assessed as inhibition of NMDA-induced cGMP production at 100 uM preincubated for 10 mins followed by phosphodiesterase inhibitor IBMX addition by radioimmunoassay. In a few lines: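 Sagittal cerebellar slices 0.4 mm thick were cut from 10-day-old rats. Antagonists were added 10 min before IBMX (1 mM, 10 min preincubation). Slices were inactivated in boiling Tris–HCl (50 mM, pH 7.5) with EDTA (4 mM) and sonicated. Protein was measured by bicinchoninic acid and cGMP by radioimmunoassay.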

The target of assay [1] is T1, Adenylate cyclase (Homo sapiens) (UniProt Q8NFM4+O60503+Q08828+P40145+O60266+O95622+O43306+Q08462+P51828). The assay can be described thus: Inhibition of forskolin-stimulated adenylyl cyclase (unknown origin).
In assay [2] the target is T1, Adenylate cyclase (Homo sapiens). The assay can be described thus: Inhibition of adenylyl cyclase (unknown origin). It is filed as protein assay.
The target in assay [3] is Soluble guanylate cyclase (Homo sapiens) (UniProt Q02153+O75343+P33402+Q02108). The assay is described as follows: Binding affinity to human recombinant sGC catalytic subunit by surface plasmon resonance analysis. The assay is classed as protein-complex assay. On the technique in general: Surface plasmon resonance follows binding to a sensor surface in real time, without labels.

On to `Oc1ccc(Nc2nc3ccc(Cl)cc3nc2Nc2ccc(O)cc2)cc1`, for which the inhibition entry in the assay listed under Bos taurus was “inactive”. On the same count and under the same terms, the entry for `N#Cc1ccc2nc(Nc3cccc(O)c3)c(Nc3cccc(O)c3)nc2c1` is “inactive”. In the case of `CC(=O)Nc1cccc(Nc2nc3ccc([N+](=O)[O-])cc3nc2Nc2cccc(NC(C)=O)c2)c1`, the inhibition result in the assay listed under Bos taurus is “inactive”. The same measure, in the same setting: the entry for `N#Cc1ccc2nc(Nc3ccc(O)cc3)c(Nc3ccc(O)cc3)nc2c1` is “inactive”; for `COc1ccc(Nc2nc3ccc([N+](=O)[O-])cc3nc2Nc2ccc(OC)cc2)cc1` it is “inactive”.

As to `O=[N+]([O-])c1ccc2nc(Nc3ccc(O)cc3)c(Nc3ccc(O)cc3)nc2c1`, the inhibition entry in the assay filed under Rattus norvegicus was “Active”. In addition, the inhibition result in assay [1] and in assay [2] was “inactive” in each case. In the case of `CNC(=O)c1ccc2nc(Nc3cccc(O)c3)c(Nc3cccc(O)c3)nc2c1`, the RU in assay [3] stood at 9.6.

For the compound `Oc1cccc(Nc2nc3ccc(Cl)cc3nc2Nc2cccc(O)c2)c1`, the inhibition result in the assay listed under Bos taurus was “inactive”.

For `O=[N+]([O-])c1ccc2nc(Nc3ccc(F)cc3)c(Nc3ccc(F)cc3)nc2c1`, in the assay filed under Bos taurus, the inhibition entry is “inactive”. For `CC(=O)Nc1ccc(Nc2nc3ccc([N+](=O)[O-])cc3nc2Nc2ccc(NC(C)=O)cc2)cc1`, the inhibition result in the assay filed under Bos taurus is “inactive”. As for `Nc1ccc2nc(Nc3ccc(O)cc3)c(Nc3ccc(O)cc3)nc2c1`, the inhibition entry in the assay listed under Bos taurus was “inactive”.

The values above are taken from ChEMBL document CHEMBL3603751, “A new small molecule inhibitor of soluble guanylate cyclase” (Bioorg Med Chem, 2015).
